Legend:
[1] = target: T1, 5-hydroxytryptamine receptor 6 (Homo sapiens, UniProt P50406); assay: Binding constant towards serotonin receptor subtype 5-hydroxytryptamine 6 receptor expressed in HeLa cells using [3H]LSD as radioligand; format: cell-based
Summary of the method: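 Radioligand binding to human recombinant 5-HT6 receptor expressed in HeLa cells with [3H]-LSD. Values are the mean ± SEM of three independent determinations, each run in triplicate.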

[2] = target: 5-hydroxytryptamine receptor 1D (Homo sapiens, UniProt P28221); assay: Binding constant towards serotonin receptor subtype 5-hydroxytryptamine 1D receptor expressed in HEK 293 cells using [3H]LSD as radioligand; format: cell-based, HEK293
[3] = target: T2, 5-hydroxytryptamine receptor 2C (Homo sapiens, UniProt P28335); assay: Binding constant towards serotonin receptor subtype 5-hydroxytryptamine 2C receptor expressed in 3T3 cells using [3H]5-HT as radioligand; format: cell-based, NIH3T3
T2 sequence (P28335 whole entry): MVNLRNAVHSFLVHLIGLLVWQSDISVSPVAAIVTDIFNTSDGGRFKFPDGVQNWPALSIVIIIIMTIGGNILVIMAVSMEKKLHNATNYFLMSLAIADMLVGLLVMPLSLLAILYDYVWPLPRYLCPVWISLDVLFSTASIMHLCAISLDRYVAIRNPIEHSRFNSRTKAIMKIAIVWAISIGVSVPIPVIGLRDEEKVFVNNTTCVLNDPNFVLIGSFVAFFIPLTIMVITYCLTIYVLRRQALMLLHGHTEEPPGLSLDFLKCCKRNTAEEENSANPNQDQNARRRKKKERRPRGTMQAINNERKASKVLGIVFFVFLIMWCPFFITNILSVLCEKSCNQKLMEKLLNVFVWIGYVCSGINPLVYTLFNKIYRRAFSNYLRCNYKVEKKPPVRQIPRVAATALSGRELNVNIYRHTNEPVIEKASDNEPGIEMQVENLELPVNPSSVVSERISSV

[4] = target: 5-hydroxytryptamine receptor 7 (Homo sapiens, UniProt P34969); assay: Binding constant towards serotonin receptor subtype 5-hydroxytryptamine 7 receptor expressed in CHO cells using [3H]LSD as radioligand; format: cell-based
[5] = target: 5-hydroxytryptamine receptor 2A (Homo sapiens, UniProt P28223); assay: Binding constant towards serotonin receptor subtype 5-hydroxytryptamine 2A receptor expressed in 3T3 cells using [3H]-DOB as radioligand
[6] = Half-life period after intravenous administration in rat; format: ADME, organism-based; conditions: in vivo
Summary of the method: (§1)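 Rats were dosed at 10 mg/kg in PEG/PG/WIP 40/40/20, either by oral gavage or intravenously with the same dose and formulation. Plasma concentrations were followed over 8 h. PK parameters were derived as plasma clearance, apparent terminal half-life, bioavailability and steady-state volume of distribution, reported as average ± SEM.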

[7] = Half-life period after oral administration in rat; format: ADME, organism-based; conditions: in vivo; summary of the method: as §1
[8] = Bioavailability after oral administration in rat expressed as percentage; format: ADME, organism-based; conditions: in vivo; summary of the method: as §1
[9] = test system: Rattus norvegicus; assay: Ratio of brain/plasma concentration after oral administration in rat expressed as percentage; format: ADME, organism-based
Summary of the method: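 Rats dosed at 10 mg/kg by oral gavage in PEG/PG/WIP 40/40/20. Brain and plasma concentrations were measured, and the brain/plasma ratio is given as a percentage (average ± SEM).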

[10] = Volume of distribution at steady state after intravenous administration in rat; format: ADME, organism-based; conditions: in vivo, read-out: Vss; summary of the method: as §1
[11] = Partition coefficient (logD7.4); format: physicochemical; conditions: octanol/water, pH 7.4
[12] = target: T1, 5-hydroxytryptamine receptor 6; assay: Antagonism assessed in a functional cAMP binding assay using 5-CT to stimulate human 5-hydroxytryptamine 6 receptor expressed in HEK 293 cells; format: cell-based, HEK293; conditions: read-out: pA2 (converted)
Summary of the method: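 Human 5-HT6 receptor stably expressed in HEK-293 cells; adenylate cyclase (cAMP) activity stimulated with 5-CT. 5-CT concentration–response curves were run with increasing antagonist concentrations, and the shift was analysed by Schild analysis, n = 3.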

[13] = In vivo plasma clearance after intravenous administration in rat; format: ADME, organism-based; conditions: read-out: Clp; summary of the method: as §1
[14] = Dissociation constant was determined

Sequence of 5-hydroxytryptamine receptor 7 (P34969 whole entry): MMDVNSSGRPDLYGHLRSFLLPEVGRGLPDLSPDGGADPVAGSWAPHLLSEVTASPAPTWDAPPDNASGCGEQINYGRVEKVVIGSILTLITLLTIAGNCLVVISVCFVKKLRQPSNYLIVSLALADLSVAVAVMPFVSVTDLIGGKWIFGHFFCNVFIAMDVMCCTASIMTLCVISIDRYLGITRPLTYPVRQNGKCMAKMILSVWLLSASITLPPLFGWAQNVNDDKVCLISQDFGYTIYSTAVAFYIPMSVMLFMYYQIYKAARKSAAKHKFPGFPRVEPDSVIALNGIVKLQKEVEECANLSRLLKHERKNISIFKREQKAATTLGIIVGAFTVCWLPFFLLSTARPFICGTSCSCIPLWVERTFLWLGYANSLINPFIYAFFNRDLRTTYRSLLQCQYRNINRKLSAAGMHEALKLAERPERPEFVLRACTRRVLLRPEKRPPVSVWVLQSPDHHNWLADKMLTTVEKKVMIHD
Sequence of 5-hydroxytryptamine receptor 1D (P28221 whole entry): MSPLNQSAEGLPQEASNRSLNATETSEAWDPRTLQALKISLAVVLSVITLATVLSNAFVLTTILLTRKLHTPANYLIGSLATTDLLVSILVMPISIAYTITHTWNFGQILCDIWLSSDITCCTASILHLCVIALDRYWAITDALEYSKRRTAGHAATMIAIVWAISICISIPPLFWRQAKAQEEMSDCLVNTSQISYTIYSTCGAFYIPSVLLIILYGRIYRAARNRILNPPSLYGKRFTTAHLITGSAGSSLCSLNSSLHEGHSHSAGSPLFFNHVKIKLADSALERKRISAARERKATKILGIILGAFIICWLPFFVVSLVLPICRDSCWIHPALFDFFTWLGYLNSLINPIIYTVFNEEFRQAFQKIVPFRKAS
T1 sequence (P50406 whole entry): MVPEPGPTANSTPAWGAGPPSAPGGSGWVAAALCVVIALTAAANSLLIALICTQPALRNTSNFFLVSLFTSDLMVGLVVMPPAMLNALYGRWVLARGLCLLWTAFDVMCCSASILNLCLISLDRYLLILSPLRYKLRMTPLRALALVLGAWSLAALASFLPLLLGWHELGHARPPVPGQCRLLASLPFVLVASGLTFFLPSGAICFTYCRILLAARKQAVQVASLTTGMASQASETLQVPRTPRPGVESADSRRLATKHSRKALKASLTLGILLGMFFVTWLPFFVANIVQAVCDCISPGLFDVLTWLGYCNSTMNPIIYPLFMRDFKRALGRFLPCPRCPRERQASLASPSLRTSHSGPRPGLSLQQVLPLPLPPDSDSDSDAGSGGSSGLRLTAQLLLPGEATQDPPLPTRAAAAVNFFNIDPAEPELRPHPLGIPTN
Sequence of 5-hydroxytryptamine receptor 2A (P28223 whole entry): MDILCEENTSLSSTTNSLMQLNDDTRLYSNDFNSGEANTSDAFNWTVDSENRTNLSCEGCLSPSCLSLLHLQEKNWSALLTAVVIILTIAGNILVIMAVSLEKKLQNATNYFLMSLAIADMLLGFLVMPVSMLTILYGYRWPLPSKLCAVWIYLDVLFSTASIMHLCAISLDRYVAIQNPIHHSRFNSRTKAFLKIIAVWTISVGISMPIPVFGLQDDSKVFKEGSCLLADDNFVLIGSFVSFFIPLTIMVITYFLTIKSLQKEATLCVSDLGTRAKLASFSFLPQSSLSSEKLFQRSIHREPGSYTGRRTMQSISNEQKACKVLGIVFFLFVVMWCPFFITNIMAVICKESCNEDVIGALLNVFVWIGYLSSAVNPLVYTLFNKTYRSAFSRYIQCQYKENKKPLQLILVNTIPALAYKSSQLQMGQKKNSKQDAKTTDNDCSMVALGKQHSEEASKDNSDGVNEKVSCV

| Compound | Ki [1] [nM] | Ki [2] [nM] | Ki [3] [nM] | Ki [4] [nM] | Ki [5] [nM] | other results |
| --- | --- | --- | --- | --- | --- | --- |
| CNc1cc(S(=O)(=O)Nc2ccc(N)cc2)cc(Br)n1 | 42.7 | – | – | – | – | – |
| CNc1cc(NS(=O)(=O)c2ccc(N)cc2)nc(NC)n1 | 55 | > 10000 | > 10000 | > 10000 | > 10000 | – |
| Nc1ccc(S(=O)(=O)c2cc(Br)nc(Br)c2)cc1 | 53.7 | – | – | – | – | – |
| Nc1ccc(S(=O)(=O)c2cc(Br)nc(N3CCNCC3)c2)cc1 | 0.115 | 1120 | 20.4 | > 10000 | – | – |
| CNc1cc(S(=O)(=O)c2ccc(N)cc2)cc(Br)n1 | 2.29 | > 10000 | > 10000 | > 10000 | – | – |
| Nc1ccc(S(=O)(=O)c2cc(Br)nc(N3CCCC3)c2)cc1 | 1 | > 100000 | > 10000 | > 100000 | 1450 | half-life [6]: 3.7 h; half-life [7]: 3 h; bioavailability [8]: 46%; Ratio [9]: 24%; Vd [10]: 1.4 L/kg; logD [11]: 3.3; Kb [12]: 3.16 nM; clearance [13]: 20 mL/min/kg; pKa [14]: < 2 |

— ChEMBL document CHEMBL1136747, “Influence of the 5-HT6 receptor on acetylcholine release in the cortex: pharmacological characterization of 4-(2-bromo-6-pyrrolidin-1-ylpyridine-4-sulfonyl)phenylamine, a potent and selective 5-HT6 receptor antagonist” (J Med Chem, 2003)
